# This is a sample that favours compounds with a hit; in the whole collection about 2.1% have one here.
# M1 antag – human CHRM1 antagonism. P11229. CHO-K1 hM1, Fluo-8 calcium fluorescence, ACh EC80 antagonist. inhibition, % at 3 µM. 1.3% of 360,000 active. AID 588852;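 active = percent inhibition above its own plate's cutoff, namely the mean of that plate's compound wells plus 3 SD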;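 also: peak over basal fluorescence ratio during 140 s after agonist addition; 0% = ACh EC80 plus DMSO and 100% = DMSO alone without agonist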
# CHRM1 agonist – activates human CHRM1 receptor; P11229; CHO-K1 hM1, Fluo-8 calcium fluorescence, agonist mode; 0% DMSO, 100% acetylcholine EC100; activation, % at 3 µM; 0.33% of 360,000 active; AID 588814;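 active = activation above the run's mean compound activation plus 3 SD, cut at about 16% in these data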;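 also: peak over basal fluorescence ratio within a 140 s kinetic read after compound addition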
# CHRM1 PAM – human CHRM1 positive allosteric modulation. activation, % at 3 µM. CHO-K1 hM1, Fluo-8 calcium fluorescence, ACh EC20; 0% = ACh EC20, 100% = maximal ACh. 0.088% of 360,000 active; in the data active = activation above about 19%, passing the limit was not always enough
# CHRM5 agonist – CHRM5 agonism in calcium assay; 0.19% of 360,000 active; activation, % at 3 µM; P08912; CHO-K1 hM5 cells, Fluo-8 calcium fluorescence; 0% DMSO wells, 100% maximal acetylcholine response;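 active = activation above the run's mean over test compounds plus 3 SD, cut at about 23% in these data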;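 also: signal is peak over basal fluorescence ratio across the kinetic read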
# Target sequence (P08912 whole entry, looked up): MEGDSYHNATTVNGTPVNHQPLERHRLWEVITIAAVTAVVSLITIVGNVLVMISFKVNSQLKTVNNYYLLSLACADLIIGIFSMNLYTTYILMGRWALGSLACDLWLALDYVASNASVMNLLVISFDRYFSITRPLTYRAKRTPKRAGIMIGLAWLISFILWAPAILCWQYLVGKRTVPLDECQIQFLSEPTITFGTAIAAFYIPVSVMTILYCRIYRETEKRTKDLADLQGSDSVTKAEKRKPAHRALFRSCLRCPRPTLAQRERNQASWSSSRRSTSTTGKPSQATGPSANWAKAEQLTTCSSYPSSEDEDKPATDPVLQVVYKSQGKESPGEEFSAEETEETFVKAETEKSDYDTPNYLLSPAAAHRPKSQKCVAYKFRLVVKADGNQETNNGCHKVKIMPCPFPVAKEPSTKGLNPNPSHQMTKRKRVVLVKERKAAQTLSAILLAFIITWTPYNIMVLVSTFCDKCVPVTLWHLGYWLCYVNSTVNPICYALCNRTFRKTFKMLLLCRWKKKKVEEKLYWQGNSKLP
# M5 antag – blocks acetylcholine activation of human M5 receptor. AID 624040. 0.59% of 360,000 active. P08912. CHO-hM5 cells, Fluo-8 calcium fluorescence, ACh EC80. inhibition, % at 3 µM;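 active = inhibition above a per-plate cutoff, the mean of that plate's test compounds plus 3 SD, cut at about 27% in these data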;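 also: 0% = acetylcholine EC80 with DMSO and 100% = DMSO without agonist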
# M5 PAM – CHRM5 positive allosteric modulation; P08912; activation, % at 3 µM; 0.3% of 360,000 active; CHO-K1 hM5, Fluo-8 calcium, ACh EC20 PAM; 0% = ACh EC20, 100% = ACh EC100; AID 624038;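 active = activation above the run cutoff, the mean activation of all test compounds plus 3 SD, cut at about 18% in these data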
#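 System: CHO-K1 cell line with stable human muscarinic M5 receptor expression | Also added: EC20 acetylcholine as agonist stimulus | Compound: One concentration, 3 µM final (nominal) | Timing: Fluo-8 loading 80 min at 37 °C plus 30 min room temperature | Measured by: Fluo-8 calcium dye fluorescence, kinetic read | Read-out basis: % activation, ACh-normalized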
# * marks the source's active call; other numbers are inactive results; . = not tested or not shown.
SMILES,M1 antag,CHRM1 agonist,CHRM1 PAM,CHRM5 agonist,M5 antag,M5 PAM
O=C(CSc1nc(C(F)(F)F)cc(=O)[nH]1)Nc1cccc2ccccc12,-29,3,24*,-2,-18,17
O=C(CN1CCCC1)N1c2ccccc2Sc2ccc(C(F)(F)F)cc21,99*,-6,-19,-12,99*,-16
COc1cccc(C(C(=O)NC2CCCC2)N(C(=O)c2ccco2)C2CC2)c1OC (configuration not stated),-6,-4,7,-3,0,-3
N=C1/C(=C/c2coc3ccccc3c2=O)C(=O)N=C2SC(c3ccco3)=NN12,52*,85*,-26,223*,53*,-35
O=C(COC(=O)c1ccc2ccccc2c1O)NCc1ccccc1,-14,2,9,2,-2,4
CCC(C)NC(=O)C1CCN(S(=O)(=O)c2cccc3cccnc23)CC1 (configuration not stated),-19,0,10,1,2,-3
CC(Cc1ccccc1)NC(=O)CSc1nc2nc3c(cc2c(=O)n1-c1ccccc1)COC(C)(C)C3 (configuration not stated),-5,16*,8,-1,0,-1
O=C(/C=C/c1cccc(F)c1)Nc1ccc(S(=O)(=O)N2CCOCC2)cc1,-21,0,13,-4,12,19*
Cc1ccc(Cl)c(OCCCCN(C)Cc2ccccc2)c1,37*,-6,-26,-6,9,-14
C=CCN1C(c2cccc(C(F)(F)F)c2)=CS/C1=C(/C#N)c1nnc(N2CCOCC2)n1-c1ccccc1,-4,-8,-5,-2,8,-5
COc1ccc(-c2c[n+](CC(=O)c3cccs3)c3n2CCC3)cc1,-3,-7,6,-6,13,2
O=c1cc(-c2cccs2)oc2ccc(Cl)cc12,-10,-5,3,3,-3,-1
CCOc1ccccc1C(=O)OC(C)C(=O)Nc1ccc(S(=O)(=O)N2CCCC2)cc1 (configuration not stated),29*,-5,-12,-3,5,-17
COc1ccc(NS(=O)(=O)c2ccc3oc(=O)c4[nH]c(=O)c(=O)n(C)c4c3c2)cc1,-16,-1,12,-1,-8,4
CCCCCCCCCCCCN1[C@@H](CC(=O)OC)c2cc(F)ccc2S1(=O)=O,-23,3,32*,-1,7,-4
O=C1CN(S(=O)(=O)c2cc(C(F)(F)F)ccc2Cl)CCN1,6,8,30*,3,4,4
O=C1/C(=C/c2cccnc2)Sc2ccccc21,-4,9,25*,2,-5,12
FC(F)(F)c1cccc(N2CCN(C(=S)NCC3CCCO3)CC2)c1 (configuration not stated),0,-9,-2,-1,27*,-16
O=C(O)CC(NC(=O)C12CC3CC(CC(C3)C1)C2)c1cccc(Cl)c1 (configuration not stated),-15,-7,8,1,-3,4
CC(=O)OCC1OC(n2ccc(=O)[nH]c2=O)C(O)C1O (configuration not stated),-9,-2,10,-1,-1,0
CCc1c(-c2ccccc2)ncn1Cc1cccc(-c2ccccc2)c1,.,.,.,1,27*,-16
COc1ccc(/C=N\NC(=O)c2ccc([N+](=O)[O-])cc2)cc1COc1c(F)c(F)cc(F)c1F,4,-4,-2,-4,27*,-9
C[C@H](NC(=O)c1nc[nH]c1C(=O)NCc1ccc(CNC(=O)OC(C)(C)C)cc1)C(=O)OCc1ccccc1,45*,-1,-21,2,29*,-39
CCCOc1ccccc1Cn1c(=O)oc2ccc(C)cc21,7,-4,-1,-11,-4,-15
Cn1c(C2=C(O)CN(Cc3ccccc3)C2=N)[n+](C)c2ccccc21,-11,-8,3,-8,-5,-3
SMILES,M1 antag,CHRM1 agonist,CHRM1 PAM,CHRM5 agonist,M5 antag,M5 PAM
FC(F)Oc1ccc(NC(=S)NCc2ccccc2)cc1Cl,24,2,-13,4,33*,-16
N#CN/C(=N\S(=O)(=O)c1ccccc1)c1ccccc1,-1,-4,3,-1,4,-1
Nc1nc(N)c(N=O)c(Nc2ccc(Cl)c(Cl)c2)n1,.,.,.,52*,2,-1
CN(C)S(=O)(=O)c1ccc(-c2csc(N/N=C/c3ccco3)n2)cc1,51*,6,-16,6,24,-34
CC(Sc1n[nH]c(N)n1)C(=O)Nc1cccc(S(=O)(=O)N2CCOCC2)c1 (configuration not stated),-1,-4,12,3,-19,14
CCCCn1nnnc1C(c1cccc2ccccc12)N1CCN(C/C=C/c2ccccc2)CC1 (configuration not stated),95*,-5,-25,-6,96*,-23
COCc1nc2sc3c(c2c(=O)[nH]1)CCCC3,13,-6,-6,1,13,-13
CC(SCC(=O)Nc1ccc(F)cc1)c1nc2ccccc2c(=O)[nH]1 (configuration not stated),-16,0,16,0,-14,22*
Cc1cc(C(=O)OCC(=O)NCCN2C(=O)CSC2=O)ccc1[N+](=O)[O-],1,-3,3,1,3,1
CC(C)c1ccc(O)c(NC(=O)c2cccnc2)c1,-8,-3,0,-2,3,-3
Nc1nc(N)c(C=Nc2ccc(Br)cc2)c(Nc2ccc(Br)cc2)n1,-2,12,19,9,13,-1
CN(C)S(=O)(=O)c1cccc(CSCc2cccc(S(=O)(=O)N(C)C)c2)c1,38*,2,-13,11,41*,-16
COc1ccc(NC(=S)N(CCCN2CCCC2)Cc2cccs2)cc1,55*,-8,-23,-8,-2,-9
O=C(c1cccs1)N1CCN=C1SCc1cccnc1,-24,-1,3,8,22,20*
CC(C)=CCN1CCN(Cc2ccoc2)CC1CCO (configuration not stated),-7,-4,7,1,15,-1
CCc1nnc(NC(=O)CCC(=O)N2CCN(C3CCCCC3)CC2)s1,-1,19*,-4,-1,-1,-1
CC1(C)[C@H]2CC=C(CN3CCC(N4CCC(C(=O)N5CCCC5)CC4)CC3)[C@@H]1C2,62*,-8,-26,-17,8,-6
COc1ccc(N2CCN(S(=O)(=O)CCNC(=O)/C=C/c3ccc4c(c3)OCO4)CC2)cc1,15,-1,-2,6,4,-9
Cc1csc(SCCN2C(=O)c3ccccc3C2=O)n1,0,-5,1,2,6,-1
Cc1ccc2cc3cc(C(=O)NCCN4CCOCC4)oc3nc2c1,-13,0,8,2,-13,21*
Clc1ccccc1Cc1noc(CN2CCCCC2c2ccccn2)n1 (configuration not stated),1,-11,-5,-6,-1,-5
CC(C)=N/N=C(/c1ccc([N+](=O)[O-])cc1)C12CN3CN(CN(C3)C1)C2,20,50*,-26,-2,-2,5

# Screens as filed in PubChem BioAssay.
